KCNK9 block: KCNK9 potassium channel inhibitors, primary screen, HEK293 cells, thallium flux. Potassium channel subfamily K member 9 (Homo sapiens), Q9NPC2. FluxOR thallium flux fluorescence; active compounds read low. B-score at 10 µM. hit rate 1.2% among 310,000. AID 488922, 2010;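 active = ratio B-score over 3 SD below the library mean, with starting fluorescence within 5 SD of its mean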;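 also: negative B-score means less thallium flux so channel inhibition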
Kir21 block: inhibitors of mouse Kir2.1 inward-rectifier potassium channel. HEK293-Kir2.1, FluxOR thallium flux fluorescence; active compounds read low. B-score at 10 µM. AID 1672, 2009. hit rate 0.85% among 310,000. Inward rectifier potassium channel 2 (Mus musculus), P35561;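 active = fluorescence ratio B-score at or below minus 3 SD of library scores, with starting-brightness B-score within 2 SD, cut at about -4.2 in these data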;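 also: channel flux triggered by added potassium and thallium sulfate stimulus; B-score of peak minus minimum fluorescence over baseline after thallium stimulus; more negative B-score means stronger Kir2.1 block with less thallium influx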
KCNK3 inh: human KCNK3 channel inhibitors, primary screen, CHO cells, FluxOR thallium flux, B-score | Potassium channel subfamily K member 3 (Homo sapiens), O14649 | FluxOR fluorescence; active compounds read low | B-score at 10 µM | hit rate 0.84% among 340,000 | AID 602410, 2012;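 active = B-score under library mean minus 4 SD, starting fluorescence ratio at most library mean plus 5 SD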;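 also: more negative B-score means stronger inhibition of thallium flux through KCNK3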
KCNQ1 act: potentiators or activators of KCNQ1 channel, primary screen, cell-based, thallium flux, high-throughput. hit rate 0.35% among 310,000. AID 2648, 2010. CHO-K1 KCNQ1, thallium flux FluxOR fluorescence; active compounds read high. B-score at 10 µM. Potassium voltage-gated channel subfamily KQT member 1 (Homo sapiens), P51787;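 active = fluorescence ratio B-score, a plate-corrected score, at least three library SD, with initial intensity B-score within 5 SD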
Target sequence (P51787 whole entry, looked up): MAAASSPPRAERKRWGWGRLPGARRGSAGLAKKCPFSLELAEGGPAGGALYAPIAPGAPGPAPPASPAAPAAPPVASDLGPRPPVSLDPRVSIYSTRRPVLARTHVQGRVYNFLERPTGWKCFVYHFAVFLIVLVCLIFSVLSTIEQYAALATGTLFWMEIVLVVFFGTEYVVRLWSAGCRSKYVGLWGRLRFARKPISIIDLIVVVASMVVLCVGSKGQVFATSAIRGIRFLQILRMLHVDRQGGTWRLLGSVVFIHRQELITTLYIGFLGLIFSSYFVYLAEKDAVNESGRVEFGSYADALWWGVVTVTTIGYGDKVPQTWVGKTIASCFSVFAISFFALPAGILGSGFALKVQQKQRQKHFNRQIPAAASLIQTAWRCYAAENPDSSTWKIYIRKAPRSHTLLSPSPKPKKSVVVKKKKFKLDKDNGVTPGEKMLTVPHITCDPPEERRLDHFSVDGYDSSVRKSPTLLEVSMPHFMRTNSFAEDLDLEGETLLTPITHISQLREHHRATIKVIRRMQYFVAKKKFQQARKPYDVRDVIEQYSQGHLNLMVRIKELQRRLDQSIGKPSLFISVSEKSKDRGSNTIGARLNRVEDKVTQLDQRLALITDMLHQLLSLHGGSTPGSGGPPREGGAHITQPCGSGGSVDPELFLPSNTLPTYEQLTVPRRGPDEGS
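Assay system: CHO-K1 cells stably expressing KCNQ1. Medium: assay buffer for compound exposure, DMSO matched across wells. Timing: 37 °C overnight plating, 90-min dark dye load, 20-min compound pretreatment. Signal: kinetic FluxOR fluorescence, 10 s baseline plus 110 s post-stimulus.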
KCNQ1 inh: inhibitors of human KCNQ1 channel, primary screen, cell-based, thallium flux, high-throughput; Potassium voltage-gated channel subfamily KQT member 1 (Homo sapiens), P51787; B-score at 10 µM; hit rate 1.3% among 310,000; AID 2642, 2010; CHO-K1 KCNQ1, FluxOR thallium flux fluorescence; active compounds read high;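 active = compounds whose thallium flux B-score, printed positive for inhibition, exceeds three library SD while starting fluorescence stays within three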;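 also: channel opened by potassium depolarization with thallium stimulus after 20 min compound exposure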
hERG rescue: hERG rescue from dofetilide block, primary screen, cell-based, CHO-hERG, FluxOR thallium flux, dofetilide IC70; hit rate 0.51% among 310,000; AID 1511, 2009; activation (rescue from dofetilide block), less the hit threshold, % at 10 µM; dofetilide IC70 present; Voltage-gated inwardly rectifying potassium channel KCNH2 (Homo sapiens), Q12809;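 active = activation above the mean of controls blocked by dofetilide plus 5 SD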;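 also: thallium influx through hERG after potassium depolarization seen as dye fluorescence rise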
KCNK9 block conf: KCNK9 potassium channel inhibitors, confirmation, HEK293 cells, thallium flux, duplicate; hit rate 43% among 4,900; shares compounds with KCNK9 block; inhibition, % at 10 µM; FluxOR thallium flux fluorescence;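 active = thallium signal inhibited by more than 5 SD of the compound-free buffer control wells, on both duplicate plates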
Kir21 sel: mouse Kir2.1 channel inhibition, confirmation, selectivity assay for KCNK9 modulator project, cell-based, HEK293, thallium flux. shares compounds with KCNK9 block. Kir2.1 cells, FluxOR thallium flux fluorescence. inhibition, % at 10 µM. hit rate 4% among 4,900. AID 492993, 2010;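 active = thallium signal drop more than 5 SD beyond the mean of the no-compound control wells, seen in both duplicate plates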;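 also: signal is fluorescence rise after thallium addition divided by baseline fluorescence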
KCNK9 uninduced: thallium flux in non-induced HEK293 cells, confirmation, counter-screen for KCNK9 inhibitor project, cell-based, second counter screen, non-induced KCNK9-HEK293; FluxOR thallium flux; shares compounds with KCNK9 block; AID 492997, 2010; inhibition, % at 10 µM; hit rate 40% among 4,900;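 active = thallium signal drop beyond 5 SD of the untreated control mean, on both duplicate plates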
Numbers stand for hits; . = inactive; / = no result shown. Shown are actives, neighbours in structure and some others; about 3.7% of the full set was active somewhere.

SMILES	KCNK9 block	Kir21 block	KCNK3 inh	KCNQ1 act	KCNQ1 inh	hERG rescue	KCNK9 block conf	Kir21 sel	KCNK9 uninduced
CC(OC(=O)c1ccc(F)c(S(=O)(=O)N2CCOCC2)c1)C(=O)NC1CCCC1 (centres undefined)	/	/	.	/	/	/	/	/	/
O=C(NC(=S)Nc1ccccc1N1CCOCC1)c1ccco1	.	.	.	.	.	.	/	/	/
COCCNC(=S)N(CCc1c(C)[nH]c2ccccc12)Cc1ccco1	.	-4.7	.	.	.	.	.	.	.
O=C(NN=Cc1c(O)ccc2ccccc12)c1ccc2c(c1)OCO2	/	/	.	/	/	/	/	/	/
O=C(CN1C(=O)S/C(=C\c2cc(Cl)c(O)c(Cl)c2)C1=O)Nc1ccccc1	.	.	.	.	.	12	.	.	.
COC(=O)CC1(C(=O)OC)Oc2ccc(Br)cc2C(=O)N1c1cc(Cl)c(Cl)cc1Cl (centres undefined)	-8.6	.	.	.	.	.	25%	.	42%
N#C/C(=C\c1ccccc1[N+](=O)[O-])C(=O)NC1CCCCC1	.	.	.	.	.	.	/	/	/
O=C(c1ccc2c(c1)OCO2)C1CCCN(Cc2c(F)ccc(F)c2F)C1 (centres undefined)	.	.	.	.	.	.	.	.	.
N#CC(c1cccc(C(F)(F)F)c1)(c1ncc(C(F)(F)F)cc1Cl)N1CCOCC1 (centres undefined)	.	.	.	.	.	.	/	/	/
COC(=O)[C@H](CO)NS(=O)(=O)c1ccc(C)cc1	/	/	.	/	/	/	/	/	/
O=C(O)C(Cc1ccccc1)N1C(=O)/C(=C/c2ccccc2)SC1=S (centres undefined)	.	.	.	.	.	.	.	.	.
CCOc1ccc(-c2nnc3ccc(SCC(=O)Nc4nc5ccc(C)cc5s4)nn23)cc1	-10.8	.	.	.	.	.	69.5%	.	.
COc1cccc(OC)c1C(=O)OCC(=O)N(c1ccccc1)C1CCCCC1	/	/	.	/	/	/	/	/	/
CCOC(=O)c1cnn(-c2nc(CC)nc3sc4c(c23)CCC4)c1N	-10	.	.	.	.	.	36%	.	.
O=C(CSc1ccc2nnc(CCNC(=O)c3ccccc3)n2n1)NC1CCCC1	.	.	.	.	.	.	/	/	/
CCOC(=O)c1c(NC(=O)C(C)Sc2cn(C)c3ccccc23)sc2c1CCC2 (centres undefined)	.	.	.	.	.	.	.	.	.
CCN1CCN(c2nc(-c3cccs3)nc3ccccc23)CC1	.	.	.	.	.	.	/	/	/
COCCNC(=O)c1csc(Nc2cccc3ccccc23)n1	.	.	.	.	.	.	/	/	/
O=C(c1ccc2ccccc2c1)C1CCCN(C(=O)c2cccnc2)C1 (centres undefined)	.	.	.	.	.	.	/	/	/
CCOc1ccc2nc(SCC(=O)NC(=O)NCc3ccco3)[nH]c2c1	.	.	.	.	.	.	.	.	.
COc1ccc(NC(=O)CN2C(=O)COc3ccc(S(=O)(=O)N4CCCCC4)cc32)c(OC)c1	.	.	.	.	.	.	/	/	/
COC(=O)c1nn(-c2ccccc2)c(Cl)c1/C=N/OCc1ccc(Cl)cc1Cl	.	.	.	.	.	.	.	.	.
CCOC(=O)c1ccc(N2CCOCC2)c(NC(=O)c2ccc3c(c2)OCO3)c1	.	.	.	.	.	.	/	/	/
CC(C)CCNC(=O)[C@H](Cc1ccccc1)N1Cc2ccccc2C1=O	.	.	.	.	.	.	/	/	/
CC1=C(C(=O)OCc2ccccc2)C(c2cccs2)N2C(=O)CCSC2=N1 (centres undefined)	.	.	.	.	.	.	/	/	/
SMILES	KCNK9 block	Kir21 block	KCNK3 inh	KCNQ1 act	KCNQ1 inh	hERG rescue	KCNK9 block conf	Kir21 sel	KCNK9 uninduced
Cc1cc(Cl)ccc1C(=O)C1CCCN(C(=O)c2ccoc2)C1 (centres undefined)	.	.	.	.	.	.	.	.	.
CC[N+](C)(C)CC/C=C1/c2ccccc2Sc2ccc(Cl)cc21	.	.	.	.	.	.	/	/	/
COc1ccccc1N(CC(=O)N1CCN(c2ccc(F)cc2)CC1)S(=O)(=O)c1ccc(C)cc1	.	.	.	.	.	.	/	/	/
COC(=O)c1ccc(COc2ccccc2/C=C(\C#N)C(=O)Nc2c(C)cc(C)cc2C)cc1	-16	.	.	.	.	.	78%	.	28%
CCOc1ccc(NC(=O)c2cn(-c3ccc(OCC)cc3)c(=O)c3cc(OC)c(OC)cc23)cc1	.	.	.	.	.	.	/	/	/
COc1cc(OC)cc(C(=O)N[C@H](C(=O)N2CCc3ccccc32)C(C)C)c1	-11	.	.	.	.	.	71%	.	31%
COc1cc(-c2c(C#N)c(N)nc(SCc3ccncc3)c2C#N)cc(OC)c1OC	-10.1	.	.	.	.	.	.	.	27.0%
Cc1ccc(C)c(OCCn2c(=O)c3c(ncn3C3CCCC3)n(Cc3ccccc3)c2=O)c1	.	.	.	.	.	.	.	.	.
O=C(O)CN1C(=O)/C(=C\c2cccc(OCc3ccccc3F)c2)SC1=S	.	.	.	.	.	.	.	.	.
O=C(Nc1cccc(-c2cn3ccsc3n2)c1)c1ccccc1	-9.7	.	.	.	.	.	33%	.	.
CCOc1ccccc1N1CCN(C(=O)c2cc3cc(OC)ccc3[nH]2)CC1	.	.	.	.	.	.	.	.	.
Cn1cc(S(=O)(=O)Nc2cccc3ccccc23)c(=O)n(C)c1=O	.	.	.	.	.	.	/	/	/
CN1CCCC(CC2Oc3ccccc3Sc3ccccc32)C1 (centres undefined)	.	.	.	.	.	.	/	/	/
COc1ccccc1N1CCN(C(=O)C2=CC=CN3CCS(=O)(=O)N=C23)CC1	/	/	.	/	/	/	/	/	/
Cc1nn(-c2cc(N3CCCCCC3)ccc2[N+](=O)[O-])c(=O)c2ccccc12	.	.	.	.	.	.	/	/	/
O=C(NCC1CCCN1S(=O)(=O)c1cccs1)C(=O)Nc1ccc(F)cc1 (centres undefined)	.	.	.	.	.	.	/	/	/
CCOC(=O)C1=C(C)NC(C)=C(C(=O)OCC)C1/C=C/c1ccccc1	.	.	.	.	.	.	/	/	/
